TCR-CD3 inh – inhibitors of human TCR-CD3 interaction | 360,000 tested, 0.37% active | TAMRA-labeled TCR probe fluorescence, biochemical | inhibition, % at 9.4 µM; in the data active = inhibition above about 19%;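 note: recombinant mutant TCR 2C K166C tagged with TAMRA read by polarization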
LEDGF integ inh – blocks HIV-1 LEDGF/p75-dependent DNA integration | TR-FRET IN-LEDGF/p75 DNA integration, Eu/Cy5 | inhibition, % at 3.7 µM | 370,000 tested, 0.64% active | AID 743269;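 active = inhibition above the screen-wide mean plus 3 SD, cut at about 13% in these data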;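 note: signal is the Cy5 over europium emission ratio at 671 and 618 nm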
ARFGAP1 inh – inhibitors of rat ARFGAP1. Arfgap1-stimulated ARF1 GTP hydrolysis, GDP FP detection. inhibition, % at 16.5 µM. 360,000 tested, 0.26% active. AID 651572;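 active = inhibition above a per-plate limit, mean inhibition of low control wells plus 3 SD, cut at about 25% in these data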
Target sequence (Q62848 1-136 limits assumed): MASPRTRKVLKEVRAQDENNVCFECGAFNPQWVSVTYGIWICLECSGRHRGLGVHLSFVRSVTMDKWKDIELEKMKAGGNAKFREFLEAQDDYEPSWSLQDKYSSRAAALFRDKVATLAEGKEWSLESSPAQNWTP
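Material: rat Arfgap1 catalytic domain, aa 1-136; also added: human ARF1(Δ1-17)-GTP substrate; compound dosing: one concentration, 16.5 µM, DMSO 1.26%; incubation: GTP hydrolysis reaction 2 h at 25 °C; measured by: Tracer-displacement fluorescence polarization with EDTA stop, 620/688 nm; evaluation: % inhibition from polarization; repeats: one replicate per compound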
UHRF1 MBD2 ctr – blocks human UHRF1 binding to methylated DNA; Q96T88; UHRF1 binding to methylated oligo, TR-FRET; inhibition, % at 4.4 µM; 370,000 tested, 0.75% active; in the data active = inhibition above about 21%;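 note: UHRF1 SRA domain binding a hemimethylated CpG hairpin DNA probe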
MBD2 DNA inh – inhibitors of human MBD2 binding to methylated oligonucleotide; 370,000 tested, 0.31% active; inhibition, % at 4.4 µM; TR-FRET; Q9UBB5; in the data active = inhibition above about 13%
ASAP1 inh – ASAP1 ArfGAP inhibition; Q9ULH1; ASAP1-stimulated ARF1 GTP hydrolysis, GDP FP detection; inhibition, % at 16.5 µM; 360,000 tested, 0.19% active; AID 624377; in the data active = inhibition above about 25%
IN multimer up – activates HIV-1 integrase multimerization in LEDGF counter-screen. shares compounds with LEDGF integ inh. TR-FRET HIV-1 integrase multimerization, biochemical. activation, % at 7.7 µM. 2,000 tested, 17% active; in the data active = activation above about 8.9%
TRFRET interf – counter-screen for LEDGF/p75 integration inhibitors: TR-FRET optical interference; shares compounds with LEDGF integ inh; inhibition, % at 7.7 µM; TR-FRET optical interference counterscreen, HIV-1 IN multimerization; 2,000 tested, under 10 active;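 active = inhibition above the mean over all tested compounds plus 3 SD, which no compound reached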
LEDGF integ conf – LEDGF/p75-dependent HIV-1 integration inhibition, confirmation; TR-FRET LEDGF/p75-dependent HIV-1 integration, biochemical; inhibition, % at 3.7 µM; 2,000 tested, 36% active; AID 1053136; shares compounds with LEDGF integ inh; in the data active = inhibition above about 14%
Hits are given with their value. Shown are actives, neighbours in structure and some others; about 2% of the full set was active somewhere.

Screening O=C(c1cccc(C(F)(F)F)c1)c1c[nH]c(C(=O)NCCCN2CCOCC2)c1 returned TCR-CD3 inh inactive, LEDGF integ inh inactive, ARFGAP1 inh inactive, UHRF1 MBD2 ctr inactive, MBD2 DNA inh inactive and ASAP1 inh inactive.
CCOc1cc(/C=C2\C(=O)N(CCC#N)N=C2C)ccc1OCC(N)=O was read as TCR-CD3 inh inactive, LEDGF integ inh 15, ARFGAP1 inh inactive, UHRF1 MBD2 ctr inactive, MBD2 DNA inh inactive, ASAP1 inh inactive, IN multimer up inactive, TRFRET interf inactive and LEDGF integ conf inactive.
`O=C1[C@@H]2Cc3c([nH]c4ccccc34)CN2C(=O)CN1CCCCCO` gave TCR-CD3 inh inactive, LEDGF integ inh 95.5, ARFGAP1 inh inactive, UHRF1 MBD2 ctr inactive, MBD2 DNA inh inactive, ASAP1 inh inactive, IN multimer up inactive, TRFRET interf inactive and LEDGF integ conf inactive.
Screening Cc1cc(C)c(S(=O)(=O)N2CCN(C(=O)c3cc(=O)[nH]c4ccccc34)CC2)c(C)c1 returned TCR-CD3 inh inactive, LEDGF integ inh inactive, ARFGAP1 inh inactive, UHRF1 MBD2 ctr inactive, MBD2 DNA inh inactive and ASAP1 inh inactive.
O=C1C(Cl)=C(Nc2ccccc2O)C(=O)N1CCc1ccccc1 was read as TCR-CD3 inh inactive, LEDGF integ inh inactive, ARFGAP1 inh inactive, UHRF1 MBD2 ctr inactive, MBD2 DNA inh inactive and ASAP1 inh inactive.
For CCCCCCCCN1C(=O)[C@H](CC(=O)NCC23CC4CC(CC(C4)C2)C3)C[C@@]2(C(=O)OCC)CCC=C12 the results were TCR-CD3 inh inactive, LEDGF integ inh inactive, ARFGAP1 inh inactive, UHRF1 MBD2 ctr inactive, MBD2 DNA inh inactive and ASAP1 inh inactive.
For COc1ccc(/C=C2\SC(=O)N(CC(=O)NCCC(C)C)C2=O)cc1OC the results were TCR-CD3 inh inactive, LEDGF integ inh inactive, ARFGAP1 inh inactive, UHRF1 MBD2 ctr inactive, MBD2 DNA inh inactive and ASAP1 inh inactive.
Oc1cc(NCCN2CCOCC2)cc2cccnc12 was read as TCR-CD3 inh inactive, LEDGF integ inh 37, ARFGAP1 inh inactive, UHRF1 MBD2 ctr inactive, MBD2 DNA inh inactive, ASAP1 inh inactive, IN multimer up inactive, TRFRET interf inactive and LEDGF integ conf 42.
Cn1ncc(Cl)c1C(=O)N1CCN(c2ccc(F)cc2)CC1 was read as TCR-CD3 inh inactive, LEDGF integ inh inactive, ARFGAP1 inh inactive, UHRF1 MBD2 ctr inactive, MBD2 DNA inh inactive and ASAP1 inh inactive.
Screening CCn1c(NC(=O)/C=C/c2ccc(F)cc2)nc2ccccc21 returned TCR-CD3 inh inactive, LEDGF integ inh 15.7, ARFGAP1 inh inactive, UHRF1 MBD2 ctr inactive, MBD2 DNA inh inactive, ASAP1 inh inactive, IN multimer up inactive, TRFRET interf inactive and LEDGF integ conf inactive.
For S=C(Nc1cccnc1)NC1CCCCCCC1 the results were TCR-CD3 inh inactive, LEDGF integ inh inactive, ARFGAP1 inh inactive, UHRF1 MBD2 ctr inactive, MBD2 DNA inh inactive and ASAP1 inh inactive.
`CCOC1=C2[C@@H](CN(S(=O)(=O)c3ccccc3C)[C@H]2c2ccc(Cl)cc2)[C@H]2C(=O)N(c3ccccc3)C(=O)[C@H]2C1` gave TCR-CD3 inh inactive, LEDGF integ inh 37, ARFGAP1 inh inactive, UHRF1 MBD2 ctr inactive, MBD2 DNA inh inactive, ASAP1 inh inactive, IN multimer up inactive, TRFRET interf inactive and LEDGF integ conf inactive.
`Cc1ccc(NC(=O)CN(c2ccccc2F)S(C)(=O)=O)cc1` gave TCR-CD3 inh inactive, LEDGF integ inh 21, ARFGAP1 inh inactive, UHRF1 MBD2 ctr inactive, MBD2 DNA inh inactive, ASAP1 inh inactive, IN multimer up inactive, TRFRET interf inactive and LEDGF integ conf inactive.
COc1ccc2c3c(ccc2c1)C(=O)/C(=C/O)CC3 was read as TCR-CD3 inh inactive, LEDGF integ inh 17, ARFGAP1 inh inactive, UHRF1 MBD2 ctr inactive, MBD2 DNA inh inactive, ASAP1 inh inactive, IN multimer up inactive, TRFRET interf inactive and LEDGF integ conf 27.

Compound activity (PubChem BioAssay)
